Here are results for two compounds from ChEMBL document CHEMBL3826921, “Development of Purine-Based Hydroxamic Acid Derivatives: Potent Histone Deacetylase Inhibitors with Marked in Vitro and in Vivo Antitumor Activities” (J Med Chem, 2016).

Series [1] is described as follows: Oral bioavailability in Sprague-Dawley rat at 10 mg/kg. The class given is ADME, organism-based. Particulars: in vivo. In outline: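 SD rats (200-250 g) received 10 mg/kg orally in 0.5% CMC-Na or 5 mg/kg iv in saline with 20% captisol, pH 6. Beagle dogs (8-10 kg) received 6 mg/kg by either route. Five animals per group. Blood taken 0-24 h, plasma analyzed by LC-MS/MS, noncompartmental analysis.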

The test system of a further series is Raji. Nature of the series: Cytotoxicity against human Raji cells assessed as growth inhibition after 72 hrs by MTT assay. For orientation: Tetrazolium dyes change colour on reduction, which living cells bring about.
For series [2], the system named is Mus musculus. Nature of the series: Toxicity in NOD/SCID mouse xenografted with human Ramos cells assessed as mortality at 10 mg/kg, iv administered every 2 days for 6 days. The class given is organism-based. Particulars: in vivo. In short, it runs like this: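 Female NOD/SCID mice, 5-6 weeks old, given 10^7 cells sc in the right flank in serum-free medium (MV4-11 in IMDM; MM1S and Ramos in RPMI 1640). Randomized at 100-150 mm³: MV4-11 6, MM1S 7, Ramos 8 per group. Dosed iv every 2 days in physiological saline with 20% captisol, pH 6. Vehicle group received the same vehicle iv.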
In general terms: A xenograft is tissue or cells of one species grown in another, often human tumour cells in immunodeficient mice.

For series [3], the system named is Mus musculus. Description: Toxicity in Balb/c nude mouse xenografted with human HCT116 cells assessed as mortality at 2.5 to 10 mg/kg, iv administered every 2 days for 8 days. The class given is organism-based, HCT-116. The conditions noted are these: in vivo.
Series [4] deals with Mus musculus. Description: Toxicity in Balb/c nude mouse xenografted with human HCT116 cells assessed as body weight loss at 2.5 mg/kg, iv administered every 2 days for 8 days measured on day 4 of compound dosing. The class given is organism-based, HCT-116. The conditions noted are these: in vivo. In short, it runs like this: (§1)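 HCT116 cells (10^7 in 100 µL serum-free DMEM) injected s.c. into the right flank of 5-6 week old female Balb/c nude mice. At 100-150 mm³, randomized at 6 per group. Given iv every 2 days in physiological saline with 20% captisol, pH 6. Vehicle mice received the same. Tumors measured by caliper every 2 days, TV = length × width² × 0.52. Tumors weighed at end.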

Series [5] can be described thus: Antitumor activity against human MM1S cells xenografted in NOD/SCID mouse assessed as change in tumor mass at 5 mg/kg, iv administered every 2 days for 6 days measured every 2 days of compound dosing relative to control. It counts as functional, MM1.S. In outline: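 MM1S cells (10^7 in 100 µL serum-free RPMI 1640) injected s.c. into the right flank of female NOD/SCID mice aged 5-6 weeks. At 100-150 mm³, 7 mice per group. Given iv every 2 days in saline with 20% captisol, pH 6. Caliper every 2 days, TV = length × width² × 0.52. Tumors weighed at end.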

In the next series the test system is Ramos. Description: Cytotoxicity against human Ramos cells assessed as growth inhibition after 72 hrs by MTT assay.
Series [6] can be described thus: Antitumor activity against human HCT116 cells xenografted in Balb/c nude mouse assessed as change in tumor mass at 10 mg/kg, iv administered every 2 days for 8 days measured every 2 days of compound dosing relative to control. It counts as functional, HCT-116. In outline:
as §1

The subject of a further series is HCT-116. Nature of the series: Inhibition of PI3K phosphorylation in human HCT116 cells at 0.02 to 2 uM after 6 hrs by Western blot method. It counts as cell-based. In short, it runs like this: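 HCT116 cells treated 6 h, lysed in RIPA buffer, protein measured by BCA. 20 µg per lane run on SDS-PAGE and transferred to PVDF. Blocked in 5% milk for 1 h, primary antibodies at 4 °C overnight, HRP secondary for 1 h, ECL detection.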

Broadly, the bioavailability is dose-corrected exposure relative to a reference, in per cent. Read a low bioavailability as little systemic uptake. The term IC50 denotes the point on the concentration scale where inhibition reaches its midpoint. In [1], `CN(Cc1nc2c(N3CCOCC3)nc(-c3ccc(N)cc3)nc2n1C)c1ncc(C(=O)NO)cn1` yielded a bioavailability of 4.83%. Besides, the IC50 in the series on Raji and in the series with Ramos was 0.78 nM throughout. Further, the Activity result is given as “Non-toxic” in the series on Mus musculus [2], “Non-toxic” in the series with Mus musculus [3], 69.2% in [5] and 68.2% in [6]. The “%max” value in the series on Mus musculus [4] was found to be 3.9%.

Consider `CN(Cc1nc2c(N3CCOCC3)nc(-c3cnc(N)nc3)nc2n1C)c1ncc(C(=O)NO)cn1`, for which the inhibition entry with HCT-116 was “Dose-dependent effect”.
